Laboratory results reported in ChEMBL document CHEMBL4270571, “6-Biphenylmethyl-3-hydroxypyrimidine-2,4-diones potently and selectively inhibited HIV reverse transcriptase-associated RNase H” (Eur J Med Chem, 2018).

Key:
[1] = molecular target: Human immunodeficiency virus type 1 reverse transcriptase (Human immunodeficiency virus 1, UniProt Q72547); assay: Inhibition of recombinant HIV1 reverse transcriptase RNase H expressed in Escherichia coli JM109 using RNA/DNA duplex substrate HTS1 as substrate
[2] = molecular target: Human immunodeficiency virus type 1 integrase (Human immunodeficiency virus 1, UniProt Q7ZJM1); assay: Inhibition of HIV integrase strand transfer activity expressed in Escherichia coli BL21 (DE3) using 5' biotin ATGTGGAAAATCTCTAGCA primer annealed with ACTGCTAGAGATTTTCCACAT 3' Cy5 template preincubated for 10 mins followed by primer/template addition measured after 30 mins by fluorescence assay
Method in brief: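 Purified HIV integrase in 10 mM HEPES pH 7.5, 10% glycerol, 10 mM MnCl₂, 1 mM DTT, with compounds in duplicate at 0.13–100 (final), 10 min at 25 °C. 500 nM biotin/Cy5 oligo duplex added, 30 min at 37 °C, EDTA quench. Products captured on streptavidin beads, washed, NaOH-denatured, formamide-eluted, read at 635/675.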

Gag-Pol polyprotein = Gag-Pol polyprotein (Human immunodeficiency virus type 1 group M subtype B (isolate HXB2)(HIV-1), UniProt P04585); assay: Inhibition of recombinant HIV1 reverse transcriptase polymerase expressed in Escherichia coli JM109 assessed as decrease in extension of 18 nucleotide DNA primer annealed to 100 nucleotide DNA template measured after 30 mins; design: species or system Human immunodeficiency virus 1
Method in brief: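 18-nt DNA primer annealed to 100-nt DNA template (40 nM) was extended by 20 nM RT with dNTPs in 50 mM Tris pH 7.8, 50 mM NaCl, 1% DMSO, with increasing compound concentrations. Reactions were started with 6 mM MgCl₂, run 30 min at 37 °C, and stopped with EDTA. dsDNA formed was quantified by fluorescent dye (ex/em 504/531 nm), and dose-response data were fitted to a logistic curve.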

[3] = Cytotoxicity against human P4R5 cells assessed as reduction in cell viability after 72 hrs by XTT assay; assay type: cell-based
Method in brief: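 P4R5 cells seeded at 4 × 10³ per well in DMEM/10% FBS with puromycin ([…]). Cells treated with 1% DMSO or varying compound concentrations for 72 h, then viability read by XTT kit. CC50 = concentration giving 50% cell death, mean from at least two independent experiments.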

[4] = test system: Human immunodeficiency virus 1; assay: Antiviral activity against HIV1 infected in human P4R5 cells assessed as reduction in viral infection preincubated with cells for 24 hrs followed by viral infection measured after 48 hrs by fluorescence based MAGI assay; assay type: functional, organism-based
Method in brief: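 P4R5 indicator cells were seeded at 4 × 10³ per well in DMEM/10% FBS with puromycin. They were pretreated for 24 h with 1% DMSO or a range of compound concentrations, then infected with HIV-1 at an MOI of 1.25 for another 48 h. Cells were lysed and β-galactosidase was read by fluorescence with MUG substrate. EC50 is given as mean ± SD of at least two independent experiments.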

[5] = Selectivity ratio of CC50 for human P4R5 cells to EC50 for HIV1 infected in human P4R5 cells; assay type: toxicity, cell-based
Method in brief: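 P4R5 indicator cells, 4 × 10³ per well in DMEM/10% FBS with puromycin. […] Cytotoxicity arm: uninfected cells, compound for 72 h, XTT read-out; CC50 is 50% cell death. Each value is mean ± SD of ≥2 independent experiments.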

Human immunodeficiency virus type 1 integrase, sequence (Q7ZJM1 whole entry): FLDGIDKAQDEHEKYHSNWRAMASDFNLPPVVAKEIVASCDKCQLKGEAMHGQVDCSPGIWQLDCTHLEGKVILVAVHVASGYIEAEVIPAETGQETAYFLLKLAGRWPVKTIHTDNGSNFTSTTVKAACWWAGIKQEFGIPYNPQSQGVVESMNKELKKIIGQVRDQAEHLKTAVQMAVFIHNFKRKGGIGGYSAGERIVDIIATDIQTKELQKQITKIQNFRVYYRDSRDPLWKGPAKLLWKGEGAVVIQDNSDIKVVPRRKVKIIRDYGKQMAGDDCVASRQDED

SMILES	IC50 [1] [µM]	IC50 [2] [µM]	IC50 (Gag-Pol polyprotein) [µM]	CC50 [3] [µM]	EC50 [4] [µM]	Ratio CC50/EC50 [5]
CC(C)c1c(Cc2ccc(F)cc2)n(COCc2ccc(F)cc2)c(=O)n(O)c1=O	6.2					
CC(C)c1c(Cc2ccccc2)n(COCc2ccccc2)c(=O)n(O)c1=O	2.5					
CC(C)c1c(Cc2ccccc2)n(COCc2ccc(F)cc2)c(=O)n(O)c1=O	2.1					
CCOCn1c(Cc2ccccc2)c(C(C)C)c(=O)n(O)c1=O	6.8					
CCOCn1c(Cc2ccc(F)cc2)c(C(C)C)c(=O)n(O)c1=O	> 25					
CC(C)c1c(Cc2ccccc2)n(COCc2ccc(F)cc2F)c(=O)n(O)c1=O	1.8					
CC(C)c1c(Cc2ccccc2)n(COCc2cccc(Cl)c2F)c(=O)n(O)c1=O	0.9					
CC(C)c1c(Cc2ccccc2)n(COCc2ccc(F)cc2)c(=O)n(C)c1=O	7					
COn1c(=O)c(C(C)C)c(Cc2ccccc2)n(COCc2ccc(F)cc2)c1=O	11					
CC(C)c1c(Cc2ccccc2)n(COCCc2ccc(F)cc2)c(=O)n(O)c1=O	2.8					
CC(C)c1c(Cc2ccccc2)n(COCCCCc2ccc(F)cc2)c(=O)n(O)c1=O	1.8					
CC(C)c1c(Cc2ccccc2)n(CCc2ccc(F)cc2)c(=O)n(O)c1=O	6.6					
CC(C)c1c(Cc2ccccc2)n(CCCc2ccc(F)cc2)c(=O)n(O)c1=O	3.8					
CC(C)c1c(Cc2ccccc2)n(CCCCc2ccc(F)cc2)c(=O)n(O)c1=O	0.9					
CCc1c(Cc2ccccc2)c(=O)n(O)c(=O)n1COCc1ccc(F)cc1	15					
CC(C)c1c(Cc2ccc(F)cc2)n(Cc2ccccc2)c(=O)n(O)c1=O	10					
CC(C)c1c(Cc2ccc(F)cc2)n(Cc2ccc(F)cc2)c(=O)n(O)c1=O	13					
CC(C)c1c(Cc2ccccc2)n(Cc2ccccc2)c(=O)n(O)c1=O	15					
Cc1cc(-c2ccc(Cc3cc(=O)n(O)c(=O)[nH]3)cc2)ccc1F	0.011	> 100	> 10	> 100	> 20	
O=c1cc(Cc2ccc(Br)cc2)[nH]c(=O)n1O	0.011	> 100	> 10	64	> 20	
CCOCn1c(Cc2ccc(-c3ccccc3)cc2)cc(=O)n(O)c1=O	> 5			> 100	> 20	
O=c1cc(Cc2ccc(-c3ccc(C(F)(F)F)cc3C(F)(F)F)cc2)[nH]c(=O)n1O	0.085	> 100	> 10	> 100	> 20	
O=c1cc(Cc2cccc(-c3cccc(Cl)c3)c2)[nH]c(=O)n1O	0.02	> 100	10	62	11	4 to 6
O=c1cc(Cc2ccc(-c3ccc(Cl)c(F)c3)cc2)[nH]c(=O)n1O	0.0094	> 100	> 10	59	15	

SMILES	IC50 [1] [µM]	IC50 [2] [µM]	IC50 (Gag-Pol polyprotein) [µM]	CC50 [3] [µM]	EC50 [4] [µM]	Ratio CC50/EC50 [5]
O=c1cc(Cc2ccc(-c3ccc(C(F)(F)F)cc3)cc2)[nH]c(=O)n1O	0.047	> 100	> 10	> 100	16	
O=c1cc(Cc2cccc(-c3cccc(C(F)(F)F)c3)c2)[nH]c(=O)n1O	0.037	> 100	> 10	> 100	> 20	
O=c1cc(Nc2ccc(-c3ccccc3)cc2)[nH]c(=O)n1O			2			
CCOCn1c(Cc2ccc(-c3cc(OC)cc(OC)c3)cc2)c(C)c(=O)n(O)c1=O	6.7					
O=c1cc(Cc2ccc(-c3ccccc3)cc2)[nH]c(=O)n1O	0.016	> 100	> 10	11	10	
O=c1cc(Cc2ccc(-c3cccc(F)c3)cc2)[nH]c(=O)n1O	0.028	> 100	> 10	24	12	
COc1ccc(-c2cccc(Cc3cc(=O)n(O)c(=O)[nH]3)c2)cc1F	0.0077	> 100	> 10	20	12	
O=c1cc(Cc2ccc(-c3ccc(F)cc3F)cc2)[nH]c(=O)n1O	0.015	> 100	> 10	11	5.6	
O=c1cc(Cc2cccc(-c3ccc(Cl)cc3)c2)[nH]c(=O)n1O	0.012	> 100	> 10	27	7.6	4 to 6
CCOCn1c(Cc2ccc(-c3ccc(C(F)(F)F)cc3)cc2)cc(=O)n(O)c1=O	2.1					
COc1ccc(-c2ccc(Cc3cc(=O)n(O)c(=O)[nH]3)cc2)cc1F	0.0076	> 100	> 10	49	11	4 to 6
O=c1cc(Cc2cccc(Br)c2)[nH]c(=O)n1O	0.013	> 100	> 10	63	> 20	
O=c1cc(Cc2ccc(-c3cccc(Cl)c3)cc2)[nH]c(=O)n1O	0.016	> 100	> 10	> 100	> 20	
O=c1cc(Cc2cccc(-c3cc(Cl)cc(C(F)(F)F)c3)c2)[nH]c(=O)n1O	0.038	> 100	> 10	> 100	20	
CCc1c(-c2ccc(F)cc2)n(COCc2ccc(F)cc2)c(=O)n(O)c1=O	17					
CCOCn1c(Cc2ccc(-c3ccc(C#N)cc3)cc2)c(C)c(=O)n(O)c1=O	5.2					
O=c1cc(Cc2ccc(-c3cccc(C(F)(F)F)c3)cc2)[nH]c(=O)n1O	0.025	> 100	> 10	> 100	> 20	
O=c1cc(Cc2ccc(-c3cc(Cl)cc(C(F)(F)F)c3)cc2)[nH]c(=O)n1O	0.015	> 100	> 10	> 100	> 20	
Cc1cc(-c2cccc(Cc3cc(=O)n(O)c(=O)[nH]3)c2)ccc1F	0.0088	> 100	> 10	37	12	
O=c1cc(Cc2cccc(-c3ccccc3)c2)[nH]c(=O)n1O	0.016	> 100	> 10	16	9.6	
CCOCn1c(Cc2ccc(-c3ccccc3)cc2)c(C)c(=O)n(O)c1=O	6.2					
CCOCn1c(Cc2ccc(-c3ccc(Cl)c(F)c3)cc2)cc(=O)n(O)c1=O	0.43					
O=c1cc(Cc2ccc(-c3ccc(Cl)cc3Cl)cc2)[nH]c(=O)n1O	0.0092	> 100	> 10	> 100	13	
O=c1cc(Cc2cccc(-c3cccc(F)c3)c2)[nH]c(=O)n1O	0.018	> 100	> 10	14	9.9	
